Here are results for 22 compounds from ChEMBL document CHEMBL3352770, “Click chemistry inspired synthesis and bioevaluation of novel triazolyl derivatives of osthol as potent cytotoxic agents” (Eur J Med Chem, 2014).

A short description of assay [1]: Cytotoxicity against human HCT116 cells after 24 hrs by MTT assay. Format: functional, cell-based. The note with it: HCT-116, 24 h. In outline: (§1)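 Cells kept in DMEM with 10% foetal calf serum, penicillin and streptomycin, at 37 °C under 5% CO2. For assays serum lowered to 3%. Cells treated with test material at 0.04–60 µM for 24 h, then MTT (250 µg/mL) for 3 h. Formazan OD read at 570 nm. IC50 by non-linear regression, mean of triplicates. BEZ-235 as positive control.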

The test system of a further assay is T47D. Put plainly: Cytotoxicity against human T47D cells after 24 hrs by MTT assay. It is filed as functional, cell-based. The method, boiled down: as §1
For orientation: Tetrazolium assays rely on reduction of a dye to a coloured formazan, in cell work by metabolically active cells.

A short description of assay [2]: Cytotoxicity against human NCI-H322 cells after 24 hrs by MTT assay. Format: functional, cell-based. To be noted: NCI-H322, 24 h. In outline: as §1
Assay [3] is described as follows: Cytotoxicity against human PC3 cells after 24 hrs by MTT assay. To be noted: PC-3, 24 h. Format: functional, cell-based. In outline: as §1
The test system of another assay is A-431. Put plainly: Cytotoxicity against human A431 cells after 24 hrs by MTT assay. Format: functional, cell-based. To be noted: A-431, 24 h. In outline:
as §1

Another assay deals with A549. Put plainly: Cytotoxicity against human A549 cells after 24 hrs by MTT assay. The note with it: A549, 24 h. Format: functional, cell-based. The method, boiled down:
as §1

The test system of assay [4] is COLO 205. Put plainly: Cytotoxicity against human COLO205 cells after 24 hrs by MTT assay. Format: functional, cell-based. To be noted: COLO 205, 24 h. The method, boiled down: as §1
In assay [5] the test system is COLO 205. Put plainly: Induction of apoptosis in human COLO205 cells assessed as accumulation at subG1 phase at 1 uM after 48 hrs by propidium iodide staining based flow cytometry (reference value: 12%). Format: functional. A general note: A flow cytometer gives signals particle by particle.
The test system of assay [6] is COLO 205. Put plainly: Induction of cell cycle arrest in human COLO205 cells assessed as accumulation at G1 phase at 1 uM after 48 hrs by propidium iodide staining based flow cytometry (reference value: 45.7%). It is filed as functional.
For assay [7], the system named is COLO 205. Put plainly: Induction of cell cycle arrest in human COLO205 cells assessed as accumulation at S phase at 1 uM after 48 hrs by propidium iodide staining based flow cytometry (reference value: 13.8%). It is filed as functional.
Assay [8] relates to COLO 205. Put plainly: Induction of cell cycle arrest in human COLO205 cells assessed as accumulation at G2 phase at 1 uM after 48 hrs by propidium iodide staining based flow cytometry (reference value: 13.2%). It is filed as functional.
For assay [9], the system named is COLO 205. Put plainly: Induction of mitochondrial membrane potential loss in human COLO205 cells at 1 uM after 48 hrs by Rh-123 staining based flow cytometry (reference value: 12.4%). It is filed as functional.

As a reminder, the IC50 is the point on the concentration scale where inhibition reaches its midpoint. The low end stands for higher potency, the high end for lower potency. Consider `Cn1c(=O)n(-c2ccc(C(C)(C)C#N)cc2)c2c3cc(-c4cnc5ccccc5c4)ccc3ncc21` [DACTOLISIB], for which the IC50 in [1] was determined as 0.044 µM; with T47D it was 11.2 µM; in assay [2], 10.3 µM; in assay [3] it was 12.3 µM; in the assay on A-431, 12.5 µM.
Turning to `COc1ccc(-n2cc(COc3c(/C=C\C(=O)O)ccc(OC)c3CC=C(C)C)nn2)cc1`, the IC50 was 8.7 µM in assay [1] and 10.2 µM in the assay on A549.
Turning to `COc1ccc(/C=C\C(=O)O)c(OCc2cn(-c3ccc4c(c3)OCO4)nn2)c1CC=C(C)C`, the IC50 is 20.4 µM in assay [1]; 13.2 µM in the assay with T47D; 22.7 µM in assay [2]; 19.4 µM with A549; 32 µM in assay [3]; 23.1 µM with A-431.
Consider `COc1ccc(/C=C\C(=O)O)c(OCc2cn(-c3ccc(CO)cc3)nn2)c1CC=C(C)C`, for which the IC50 with COLO 205 [4] is 19.3 µM; in assay [1], 31.7 µM; in the assay with T47D it was 40 µM; in [2] it was 27.1 µM; in assay [3] it was 28.3 µM; in the assay on A-431, 16.4 µM.
Consider `COc1ccc(/C=C\C(=O)O)c(OCc2cn(-c3ccc(C#N)cc3)nn2)c1CC=C(C)C`, for which the IC50 with COLO 205 [4] came to 32 µM; in [1] it was 21 µM; with T47D it was 10.2 µM; in assay [2], 18.6 µM; in the assay with A549, 42.2 µM; in the assay on A-431, 23 µM.
`COc1ccc(/C=C\C(=O)O)c(OCc2cn(-c3cccc(C#N)c3)nn2)c1CC=C(C)C`: the IC50 in the assay on COLO 205 [4] stood at 26.8 µM; in assay [1], 35.3 µM; with T47D, 19.2 µM; in [2] it was 26.5 µM; in assay [3], 45.5 µM; with A-431 it was 22.9 µM.
With `COc1ccc(/C=C\C(=O)O)c(OCc2cn(-c3ccccc3F)nn2)c1CC=C(C)C`, the IC50 in the assay on COLO 205 [4] came out at 14.5 µM; in the assay on T47D it was 11 µM; in assay [2] it was 45.6 µM; in assay [3], 24.2 µM; in the assay with A-431 it was 12.4 µM.
`COc1ccc(/C=C\C(=O)O)c(OCc2cn(-c3ccc(NC(=O)c4ccccc4)cc3)nn2)c1CC=C(C)C`: the IC50 in the assay with COLO 205 [4] stood at 20.3 µM; in assay [1] it was 16.4 µM; with T47D, 23.3 µM; in assay [2] it was 17.2 µM; in the assay on A549, 42.7 µM; in the assay with A-431, 21.2 µM.
For `COc1ccc(/C=C\C(=O)O)c(OCc2cn(-c3cccc([N+](=O)[O-])c3)nn2)c1CC=C(C)C`, the IC50 with COLO 205 [4] is 6.9 µM; in [1] it was 27.3 µM; in the assay on T47D, 15.4 µM; in assay [2], 43.2 µM; in [3] it was 42.1 µM; in the assay on A-431, 18.4 µM.
In the case of `COc1ccc(/C=C\C(=O)O)c(OCc2cn(-c3ccccc3C(=O)N3CCC(O)C3)nn2)c1CC=C(C)C` (stereo not given), the IC50 with COLO 205 [4] amounted to 25.4 µM; in [1] it was 32 µM; in the assay on T47D, 13.4 µM; in assay [3], 36.2 µM; in the assay with A-431 it was 31.5 µM.
For `COc1ccc2ccc(=O)oc2c1CC=C(C)C` [OSTHOLE], the IC50 was above 60 µM in the assay with COLO 205 [4]; 30.2 µM in assay [1]; 42.4 µM with T47D; 30.9 µM in assay [2]; 46.2 µM with A549; 24.8 µM in assay [3]. In addition, the IC50 with A-431 was found to be 23.2 µM.
As for `COc1ccc(/C=C\C(=O)O)c(OCc2cn(CC(O)c3ccccc3)nn2)c1CC=C(C)C` (stereo not given), the 50% inhibitory concentration (IC50) came out at 43 µM in the assay on COLO 205 [4]; 45.3 µM in [1]; 17.3 µM in the assay on T47D; 35.4 µM in assay [2]; 14.2 µM in assay [3].
Regarding `COc1cccc(-n2cc(COc3c(/C=C\C(=O)O)ccc(OC)c3CC=C(C)C)nn2)c1`, the IC50 in assay [1] was determined as 21.6 µM; in the assay on T47D it was 20.4 µM; in assay [2], 25.2 µM; in the assay on A549 it was 42.7 µM; in the assay on A-431, 23.2 µM.
Regarding `COc1ccccc1-n1cc(COc2c(/C=C\C(=O)O)ccc(OC)c2CC=C(C)C)nn1`, the IC50 in the assay on COLO 205 [4] was 12.2 µM; in [1], 32.2 µM; in assay [2], 41.5 µM; with A549 it was 43 µM; with A-431, 32.6 µM.
Regarding `COc1ccc(/C=C\C(=O)O)c(OCc2cn(P(=O)(Oc3ccccc3)Oc3ccccc3)nn2)c1CC=C(C)C`, the IC50 worked out at 35.5 µM in assay [1], 30.6 µM in the assay on T47D, 36.2 µM in assay [3] and 43.3 µM in the assay with A-431.
Take `CC[C@@]1(O)C(=O)OCc2c1cc1n(c2=O)Cc2cc3ccccc3nc2-1` [CAMPTOTHECIN]: the Activity was 69.4% in the assay with COLO 205 [5]; 11% in the assay on COLO 205 [6]; 4.9% in the assay on COLO 205 [7]; 2.2% in the assay on COLO 205 [8]; 30.8% in the assay with COLO 205 [9].
Take `COc1ccc(/C=C\C(=O)O)c(OCc2cn(-c3ccccc3C#N)nn2)c1CC=C(C)C`: the IC50 in the assay on COLO 205 [4] was found to be 3.2 µM; in assay [1], 38.3 µM; in the assay on T47D it was 8.8 µM; in assay [2] it was 14.4 µM; in the assay with A549 it was 38.6 µM; in the assay with A-431 it was 10.3 µM.
On to `COc1ccc(/C=C\C(=O)O)c(OCc2cn(-c3ccc(NC(C)=O)cc3)nn2)c1CC=C(C)C`, for which the IC50 came out at 22.6 µM in the assay with COLO 205 [4], 17.4 µM in the assay with T47D, 45.7 µM in [2] and 23.4 µM in the assay with A-431.
With `COc1ccc(/C=C\C(=O)O)c(OCc2cn(-c3ccccc3)nn2)c1CC=C(C)C`, the IC50 came to 32.3 µM with COLO 205 [4]; 26 µM in assay [1]; 34.1 µM with T47D; 29.2 µM in [2]; 40.5 µM in the assay on A549; 35 µM in [3]. Besides, in the assay on A-431, the IC50 worked out at 21.2 µM.
Consider `COc1ccc(/C=C\C(=O)O)c(OCc2cn(-c3cccnc3Cl)nn2)c1CC=C(C)C`, for which the IC50 amounted to 23 µM in [1], 42.2 µM in assay [2], 5.6 µM in the assay with A549 and 32.6 µM in the assay with A-431.
For the compound `COc1ccc(/C=C\C(=O)O)c(OCc2cn(-c3ccccc3I)nn2)c1CC=C(C)C`, the IC50 in assay [1] came out at 23.1 µM; in assay [2], 42.3 µM; in the assay on A549, 2.2 µM; in the assay on A-431 it was 32.7 µM.
For the compound `COc1ccc(/C=C\C(=O)O)c(OCc2cn(-c3nc4ccccc4s3)nn2)c1CC=C(C)C`, the IC50 in the assay on COLO 205 [4] was 20.2 µM; in [1] it was 16.4 µM; in the assay with T47D, 17.2 µM; in assay [2] it was 23 µM; with A549, 42.1 µM; with A-431 it was 20.8 µM.
